Test results as given in paper PMC6863163 (Journal of neuro-oncology, 2019).
Values joined by “and” are separate entries in the source; they are usually repeats but may differ in a detail not shown here. Equal entries are not always repeated. Where two headings read alike, the source gives them in different places.

Columns and labels:
[1] = test system: recurrent GBM; details: three of 17 patients with recurrent GBM; 150 mg or 200 mg twice daily; cited from earlier work
[2] = test system: recurrent Rb-positive GBM; details: 22 patients, 125 mg/day, 21-days-on, 7-days-off; cited from earlier work
[3] = test system: GBM cell proliferation; details: 7 days before surgery, 4 matched samples; ref Taylor et al. 34; cited from earlier work
[4] = format: in vivo, human
Procedure, shortened: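 Patients took oral ribociclib, 600 mg/day, for 8–21 days, with the last dose 4–8 h before surgery. Baseline blood was drawn before treatment and again within 1 h before surgery, then split into plasma and buffy coat. CSF was collected during surgery when feasible. Tumor core and infiltrating regions were located by stealth MRI and frozen. Total drug was measured by validated LC–MS/MS. Unbound drug equals fraction unbound × total.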

[5] = format: in vitro ADME, human
Procedure, shortened: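 Plasma and tumor homogenate came from patients dosed at ribociclib 600 mg/day for 8–21 days. Samples were collected 4–8 h after the last pre-surgical dose. Fraction unbound was determined by equilibrium dialysis across a 5-kDa cutoff regenerated cellulose membrane.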

[6] = Safety monitoring, adverse events graded by NCI CTCAE version 4.0; format: in vivo, human; details: for Cough / Creatinine increased / Edema, limbs / Gait disturbance / Generalized muscle weakness / Hyperglycemia / Musculoskeletal and connective tissue disorder—other: muscle pain / Nausea / Peripheral sensory neuropathy / Psychosis / Insomnia: count, prior to surgery and during treatment phase
Procedure, shortened: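 Participants with recurrent GBM took oral ribociclib, 600 mg once daily, for 8–21 days before resection. Rb-positive cases then continued on 21 days on and 7 days off per 28-day cycle. Throughout treatment, staff monitored complete blood counts, blood chemistry, 12-lead ECG, vital signs, Karnofsky status and physical exam. Adverse events were graded by NCI CTCAE v4.0 and assessed for expectedness and drug attribution.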

[7] = test system: recurrent GBM; test: Disease progression; format: in vivo, human; details: for PFS from start of Ribociclib: 600 mg/day, 21-days-on, 7-days-off after surgery; for OS from second surgery: other regimens off-study after progression
Procedure, shortened: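 Patients with Rb-positive recurrent tumors continued oral ribociclib, 600 mg/day, 21 days on and 7 days off per 28-day cycle, until progression or unacceptable toxicity. Follow-up MRI, including perfusion and diffusion-weighted images, was done after every two cycles. Progression was judged by the Response Assessment in Neuro-Oncology (RANO) criteria.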

[8] = test system: RbS807/811; test: Immunohistochemistry for phospho-Rb in paired tumor specimens; format: in vivo, human
[9] = test system: Rb phosphorylation; details: cultured cells, in vitro; cited from earlier work
[10] = test system: cell growth; details: suppression of cell growth in vitro; no reference given; cited from earlier work
[11] = cited from earlier work
[12] = test system: Rb phosphorylation; details: 900 mg/day for 5 days before surgery, 12 patients; ref Tien et al. 37; cited from earlier work
[13] = test system: cell proliferation; details: 900 mg/day for 5 days before surgery, 12 patients; ref Tien et al. 37; cited from earlier work
[14] = enhancing tumor, subject RIBO-001, mean of specimens
[15] = enhancing tumor, subject RIBO-003, mean of specimens
[16] = mean across all specimens, 600 mg QD 8–21 days
[17] = mean ± SD, all tumor specimens of three subjects
[18] = mean ± SD, assuming tumor tissue density of 1.04 g/mL
[19] = non-enhancing tumor, subject RIBO-001, mean of specimens
[20] = tumor core, subject RIBO-002, mean of specimens
[21] = tumor core, subject RIBO-003, mean of specimens

For `CCN1CCN(Cc2ccc(Nc3ncc(F)c(-c4cc(F)c5nc(C)n(C(C)C)c5c4)n3)nc2)CC1` [abemaciclib], the “Best response: duration of stable disease” value [1] is listed as ≥ 24 weeks.

For `CC(=O)c1c(C)c2cnc(Nc3ccc(N4CCNCC4)cn3)nc2n(C2CCCC2)c1=O` [palbociclib], the “Median PFS” value [2] is given as 5.1 weeks, the OS [2] is given as 15.4 weeks and the “Change in GBM cell proliferation by Ki-67 IHC” value [3] is given as “did not produce significant changes”. For the same molecule, the “Tumor drug concentrations vs pharmacologically active level” value [3] was “exceeded those felt to be pharmacologically active”.

With `CN(C)C(=O)c1cc2cnc(Nc3ccc(N4CCNCC4)cn3)nc2n1C1CCCC1` [ribociclib] the “Mean unbound ribociclib concentration in CSF” value ([4]; 600 mg QD 8–21 days, one CSF sample) was 0.632 µM and 0.63 µM, the “Ribociclib CSF concentration relative to the IC50 for inhibition of CDK4/6” value ([4]; CSF) was “> fivefold” and the “Total ribociclib (CSF ribociclib concentration)” value ([4]; CSF collected during surgery, subject RIBO-003, 600 mg QD, 14 days) was 0.63 µM. For the same molecule, the “Total drug tumor (mean concentration)” value [4, 14] was 17.97 nmol/g, the “Unbound drug tumor (mean concentration)” value [4, 14] was 0.79 nmol/g and the “Total drug tumor (mean concentration)” value ([4]; enhancing tumor, subject RIBO-002, mean of specimens) was 24.73 nmol/g. The “Total drug tumor (mean concentration)” value [4, 15] was 29.99 nmol/g, the “Unbound drug tumor (mean concentration)” value [4, 15] was 1.29 nmol/g and the Kp ([4]; human, CSF / unbound plasma, oral, 600 mg/day, CSF/unbound plasma concentration ratio, one patient, 0.63/0.49) was 1.29. For the same molecule, the “Mean unbound ribociclib concentration in MRI-enhancing tumor” value [4, 16] was 1.242 nmol/g, the “Mean unbound ribociclib concentration in MRI-non-enhancing tumor” value [4, 16] was 0.484 nmol/g and 0.48 nmol/g and the “Mean unbound ribociclib concentration in tumor core” value [4, 16] was 1.526 nmol/g. For the same molecule, the “Mean concentration of unbound ribociclib in MRI-enhancing tumor or core” value ([4]; mean across all subjects, reported herein, 600 mg/day) was 1.33 nmol/g, the “Mean unbound ribociclib concentration in plasma” value ([4]; mean across participants, 600 mg QD 8–21 days) was 0.337 µM and the “Tumor tissue concentration of total ribociclib” value [4, 17] was 23.42 ± 10.79 nmol/g. For the same molecule, the “Tumor tissue concentration of unbound ribociclib” value [4, 17] was 1.24 ± 0.64 nmol/g, the “Tumor tissue concentration of total ribociclib” value [4, 18] was 24.36 ± 11.22 µM and the “Unbound ribociclib intra-tumor drug concentration” value [4, 18] was 1.29 ± 0.67 µM. For the same molecule, the “Unbound concentration in non-enhancing tumor relative to the IC50 for inhibition of CDK4/6” value ([4]; non-enhancing tumor) was “> fivefold”, the “Total drug tumor (mean concentration)” value [4, 19] was 8.86 nmol/g and the “Unbound drug tumor (mean concentration)” value [4, 19] was 0.48 nmol/g. For the same molecule, the Total ribociclib ([4]; plasma, day of surgery, subject RIBO-001, 600 mg QD, 8 days before surgery) was 3.65 µM, the Total ribociclib ([4]; plasma, day of surgery, subject RIBO-002, 600 mg QD, 12 days before surgery) was 1.26 µM and the Total ribociclib ([4]; plasma, day of surgery, subject RIBO-003, 600 mg QD, 14 days before surgery) was 5.44 µM. The Total ribociclib ([4]; tumor core specimen, subject RIBO-001, 600 mg QD, 8 days, 4–8 h after last dose) was 16.30 nmol/g, the “Total drug tumor (mean concentration)” value ([4]; tumor core, subject RIBO-001) was 16.30 nmol/g and the “Unbound drug tumor (mean concentration)” value ([4]; tumor core, subject RIBO-001) was 0.82 nmol/g. For the same molecule, the “Total drug tumor (mean concentration)” value [4, 20] was 33.03 nmol/g, the “Unbound drug tumor (mean concentration)” value [4, 20] was 2.11 nmol/g and the “Total drug tumor (mean concentration)” value [4, 21] was 21.65 nmol/g. For the same molecule, the “Unbound drug tumor (mean concentration)” value [4, 21] was 1.30 nmol/g, the Fraction unbound ([5]; enhancing tumor specimens, subject RIBO-001) was 3.9% and the Fraction unbound ([5]; enhancing tumor specimens, subject RIBO-002) was 6.4% and 5.8% and 5.4%. The Fraction unbound ([5]; enhancing tumor specimens, subject RIBO-003) was 4.1% and 4.3%, the Fraction unbound ([5]; human, plasma, Fraction unbound, subject RIBO-001) was 0.102 and the Fraction unbound ([5]; human, plasma, Fraction unbound, subject RIBO-002) was 0.119. For the same molecule, the Fraction unbound ([5]; human, plasma, Fraction unbound, subject RIBO-003) was 0.09, the Fraction unbound ([5]; non-enhancing tumor specimens, subject RIBO-001) was 4.2% and the Fraction unbound ([5]; tumor core specimens, subject RIBO-003) was 6.3%. The “Grade of all observed adverse events” value ([6]; CTCAE v4.0, three participants, 600 mg/day) was ≤ 2 grade, the Cough ([6]; Grade 1) was 1 and the Creatinine increased ([6]; Grade 1) was 0. For the same molecule, the “Edema, limbs” value ([6]; Grade 1) was 1, the Gait disturbance ([6]; Grade 1) was 0 and the Generalized muscle weakness ([6]; Grade 1) was 0. The Hyperglycemia ([6]; Grade 1) was 0, the “Musculoskeletal and connective tissue disorder—other: muscle pain” value ([6]; Grade 1) was 1 and the Nausea ([6]; Grade 1) was 1. It also gave a Peripheral sensory neuropathy ([6]; Grade 1) of 1, a Psychosis ([6]; Grade 1) of 1 and a Creatinine increased ([6]; Grade 2) of 1. The “Edema, limbs” value ([6]; Grade 2) was 0, the Gait disturbance ([6]; Grade 2) was 1 and the Generalized muscle weakness ([6]; Grade 2) was 1. For the same molecule, the Hyperglycemia ([6]; Grade 2) was 1, the Insomnia ([6]; Grade 2) was 1 and the “Musculoskeletal and connective tissue disorder—other: muscle pain” value ([6]; Grade 2) was 0. It also gave a Nausea ([6]; Grade 2) of 0, a Peripheral sensory neuropathy ([6]; Grade 2) of 0 and a Cough ([6]; Total) of 1. The Creatinine increased ([6]; Total) was 1, the “Edema, limbs” value ([6]; Total) was 1 and the Gait disturbance ([6]; Total) was 1. The Generalized muscle weakness ([6]; Total) was 1, the Hyperglycemia ([6]; Total) was 1 and the Insomnia ([6]; Total) was 1. For the same molecule, the “Musculoskeletal and connective tissue disorder—other: muscle pain” value ([6]; Total) was 1, the Nausea ([6]; Total) was 1 and the Peripheral sensory neuropathy ([6]; Total) was 1. The Psychosis ([6]; Total) was 1, the Serious adverse events ([6]; three participants, 600 mg/day) was “No participants experienced serious adverse events” and the “Withdrawal from the study due to adverse events” value ([6]; three participants, 600 mg/day) was “No participants withdrew”. The Disease progression ([7]; all three participants, ribociclib monotherapy) was “all experienced early disease progression”, the “PFS from start of Ribociclib” value ([7]; participant 001) was 2 months and the “OS from second surgery” value ([7]; participant 001) was 10 months. For the same molecule, the “PFS from start of Ribociclib” value ([7]; participant 002) was 5 months, the “OS from second surgery” value ([7]; participant 002) was 19 months and the “PFS from start of Ribociclib” value ([7]; participant 003) was 2 months. For the same molecule, the “OS from second surgery” value ([7]; participant 003) was 12 months, the “Inhibition of tumor tissue CDK4/6 activity (phospho-Rb IHC) or cell proliferation (Ki-67 IHC)” value ([8]; 600 mg/day monotherapy, archived vs post-ribociclib tumor tissue) was “did not consistently inhibit” and the “Proportion of phospho-Rb-positive tumor cells and phospho-Rb histoscores, ribociclib-treated vs. baseline tumors” value ([8]; 8–21 days of ribociclib 600 mg/day, three subjects, Fig. S1A) was “Two of the three subjects showed a decrease”. The “Ribociclib (total drug) sufficient to suppress Rb phosphorylation” value [9] was 200 nM, the GI50 [10] was 0.276 µM and the “Mean unbound ribociclib fraction in plasma” value ([11]; CV = 17.6%) was 12.7%. For the same molecule, the “Mean unbound ribociclib fraction in tumor tissues” value ([11]; CV = 23%) was 4.6%, the “Change in Rb phosphorylation, archived vs post-ribociclib tumor” value [12] was “significant decrease” and the “Change in cell proliferation, archived vs post-ribociclib tumor” value [13] was “significant decrease”.
